In ChEMBL document CHEMBL3792365, “Dioxol and dihydrodioxin analogs of 2- and 3-phenylacetonitriles as potent anti-cancer agents with nanomolar activity against a variety of human cancer cells” (2016):

Assays:
Assay type in all cases: functional
NCI-H522 = assay: Growth inhibition of human NCI-H522 cells after 48 hrs by sulforhodamine B assay; conditions: NCI-H522, 48 h
How it was run: (§1)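 Five-dose concentration series run across a panel of 60 human tumour cell lines. GI50 is taken as the drug concentration giving a 50% reduction in net protein increase relative to untreated control cells.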

[1] = Growth inhibition of human SF268 cells after 48 hrs by sulforhodamine B assay; conditions: SF-268, 48 h; how it was run: as §1
[2] = Growth inhibition of human UACC257 cells at 10 uM after 48 hrs by sulforhodamine B assay; conditions: UACC-257, 48 h, values are per cent of control
[3] = Growth inhibition of human HCC2998 cells after 48 hrs by sulforhodamine B assay; conditions: HCC 2998, 48 h
How it was run: (§2)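 Five-dose testing against a 60-line human tumor cell panel. GI50 is the drug concentration giving a 50% reduction in net protein increase relative to untreated control cells.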

[4] = Growth inhibition of human HOP62 cells at 10 uM after 48 hrs by sulforhodamine B assay; conditions: HOP-62, 48 h, values are per cent of control
[5] = Growth inhibition of human SKOV3 cells after 48 hrs by sulforhodamine B assay; conditions: SK-OV-3, 48 h; how it was run: as §1
[6] = Growth inhibition of human SW620 cells after 48 hrs by sulforhodamine B assay; conditions: SW-620, 48 h; how it was run: as §1
[7] = Growth inhibition of human IGROV1 cells at 10 uM after 48 hrs by sulforhodamine B assay; conditions: IGROV-1, 48 h, values are per cent of control
[8] = Growth inhibition of human MOLT4 cells after 48 hrs by sulforhodamine B assay; conditions: MOLT-4, 48 h; how it was run: as §1
MDA-MB-435 = assay: Growth inhibition of human MDA-MB-435 cells after 48 hrs by sulforhodamine B assay; conditions: MDA-MB-435, 48 h; how it was run: as §2
CCRF-CEM [9] = assay: Growth inhibition of human CCRF-CEM cells after 48 hrs by sulforhodamine B assay; how it was run: as §2
[10] = Growth inhibition of human PC3 cells after 48 hrs by sulforhodamine B assay; conditions: PC-3, 48 h; how it was run: as §1
[11] = Growth inhibition of human Hs 578T cells after 48 hrs by sulforhodamine B assay; how it was run: as §2
[12] = Growth inhibition of human HCC2998 cells at 10 uM after 48 hrs by sulforhodamine B assay; conditions: HCC 2998, 48 h, values are per cent of control
MCF7 = assay: Growth inhibition of human MCF7 cells at 10 uM after 48 hrs by sulforhodamine B assay; conditions: MCF7, 48 h, values are per cent of control
[13] = Growth inhibition of human MOLT4 cells at 10 uM after 48 hrs by sulforhodamine B assay; conditions: MOLT-4, 48 h, values are per cent of control
[14] = Growth inhibition of human HCT116 cells after 48 hrs by sulforhodamine B assay; conditions: HCT-116, 48 h; how it was run: as §2
SK-MEL-28 [15] = assay: Growth inhibition of human SK-MEL-28 cells at 10 uM after 48 hrs by sulforhodamine B assay; conditions: SK-MEL-28, 48 h, values are per cent of control
[16] = Growth inhibition of human OVCAR3 cells after 48 hrs by sulforhodamine B assay; conditions: OVCAR-3, 48 h; how it was run: as §1
[17] = Growth inhibition of human HCT15 cells after 48 hrs by sulforhodamine B assay; conditions: HCT-15, 48 h; how it was run: as §2
A549 = assay: Growth inhibition of human A549/ATCC cells after 48 hrs by sulforhodamine B assay; conditions: A549, 48 h; how it was run: as §2
[18] = Growth inhibition of human SNB19 cells after 48 hrs by sulforhodamine B assay; conditions: SNB-19, 48 h; how it was run: as §1
[19] = Growth inhibition of human HL-60(TB) cells at 10 uM after 48 hrs by sulforhodamine B assay; conditions: HL-60, 48 h, values are per cent of control
SK-MEL-2 [20] = assay: Growth inhibition of human SK-MEL-2 cells after 48 hrs by sulforhodamine B assay; conditions: SK-MEL-2, 48 h; how it was run: as §1
[21] = Growth inhibition of human HOP92 cells after 48 hrs by sulforhodamine B assay; conditions: HOP-92, 48 h; how it was run: as §2
CCRF-CEM [22] = assay: Growth inhibition of human CCRF-CEM cells at 10 uM after 48 hrs by sulforhodamine B assay; conditions: values are per cent of control
Malme-3M = assay: Growth inhibition of human MALME-3M cells at 10 uM after 48 hrs by sulforhodamine B assay; conditions: values are per cent of control
[23] = Growth inhibition of human RPMI8226 cells after 48 hrs by sulforhodamine B assay; conditions: RPMI-8226, 48 h; how it was run: as §1
786-0 = assay: Growth inhibition of human 786-0 cells at 10 uM after 48 hrs by sulforhodamine B assay; conditions: 786-0, 48 h, values are per cent of control
[24] = Growth inhibition of human COLO205 cells after 48 hrs by sulforhodamine B assay; conditions: COLO 205, 48 h; how it was run: as §2
[25] = Growth inhibition of human RXF393 cells at 10 uM after 48 hrs by sulforhodamine B assay; conditions: RXF 393, 48 h, values are per cent of control
KM12 = assay: Growth inhibition of human KM12 cells after 48 hrs by sulforhodamine B assay; conditions: KM12, 48 h; how it was run: as §2
[26] = Growth inhibition of human OVCAR4 cells after 48 hrs by sulforhodamine B assay; conditions: OVCAR-4, 48 h; how it was run: as §1
SK-MEL-28 [27] = assay: Growth inhibition of human SK-MEL-28 cells after 48 hrs by sulforhodamine B assay; conditions: SK-MEL-28, 48 h; how it was run: as §1
[28] = Growth inhibition of human UACC62 cells after 48 hrs by sulforhodamine B assay; conditions: UACC-62, 48 h
How it was run: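 Five-dose testing across the 60-line human tumour cell panel. GI50 is the drug concentration that gives a 50% reduction in net protein increase relative to control cells.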

[29] = Growth inhibition of human SNB75 cells at 10 uM after 48 hrs by sulforhodamine B assay; conditions: SNB-75, 48 h, values are per cent of control
SR = assay: Growth inhibition of human SR cells after 48 hrs by sulforhodamine B assay; how it was run: as §1
[30] = Growth inhibition of human RPMI8226 cells at 10 uM after 48 hrs by sulforhodamine B assay; conditions: RPMI-8226, 48 h, values are per cent of control
SK-MEL-2 [31] = assay: Growth inhibition of human SK-MEL-2 cells at 10 uM after 48 hrs by sulforhodamine B assay; conditions: SK-MEL-2, 48 h, values are per cent of control
[32] = Growth inhibition of human LOXIMVI cells after 48 hrs by sulforhodamine B assay; conditions: LOX IMVI; how it was run: as §2
[33] = Growth inhibition of human PC3 cells at 10 uM after 48 hrs by sulforhodamine B assay; conditions: PC-3, 48 h, values are per cent of control
[34] = Growth inhibition of human OVCAR3 cells at 10 uM after 48 hrs by sulforhodamine B assay; conditions: OVCAR-3, 48 h, values are per cent of control
[35] = Growth inhibition of human UO31 cells at 10 uM after 48 hrs by sulforhodamine B assay; conditions: UO-31, 48 h, values are per cent of control

COc1ccc(/C=C(\C#N)c2ccc3c(c2)OCO3)c2ccccc12
GI50 (NCI-H522): 2.37 µM | GI50 [1]: 9.34 µM | growth, % of control at 10 µM [2]: 41% | GI50 [3]: 5.42 µM | growth, % of control at 10 µM [4]: 44.4% | GI50 [5]: 2.35 µM | GI50 [6]: 0.72 µM | growth, % of control at 10 µM [7]: 36.3% | GI50 [8]: 3.71 µM | GI50 (MDA-MB-435): 0.31 µM | GI50 (CCRF-CEM [9]): 1.91 µM | GI50 [10]: 3.04 µM | GI50 [11]: 2.63 µM | growth, % of control at 10 µM [12]: 45.7% | growth, % of control at 10 µM (MCF7): 12.1% | growth, % of control at 10 µM [13]: 26.8% | GI50 [14]: 2.41 µM | growth, % of control at 10 µM (SK-MEL-28 [15]): 43.6% | GI50 [16]: 3.04 µM | GI50 [17]: 0.75 µM | GI50 (A549): 2.65 µM | GI50 [18]: 4.24 µM | growth, % of control at 10 µM [19]: 7.8% | GI50 (SK-MEL-2 [20]): 2.9 µM | GI50 [21]: 12 µM | growth, % of control at 10 µM (CCRF-CEM [22]): 21.6% | growth, % of control at 10 µM (Malme-3M): 37.9% | GI50 [23]: 3.85 µM | growth, % of control at 10 µM (786-0): 40.2% | GI50 [24]: 1.61 µM | growth, % of control at 10 µM [25]: -17.7% | GI50 (KM12): 2.39 µM | GI50 [26]: 3.79 µM | GI50 (SK-MEL-28 [27]): 4.52 µM | GI50 [28]: 1.51 µM | growth, % of control at 10 µM [29]: -3.1% | GI50 (SR): 5.44 µM | growth, % of control at 10 µM [30]: 5.3% | growth, % of control at 10 µM (SK-MEL-2 [31]): 13.1% | GI50 [32]: 3.96 µM | growth, % of control at 10 µM [33]: 36.1% | growth, % of control at 10 µM [34]: -21.2% | growth, % of control at 10 µM [35]: 42.1%
